Laboratory results published in publication PMC4944838 (Molecular cell, 2013).
Residue numbers refer to the chain shown, from its start. Blank lines part the entries; values can stand above or below the molecule they belong to. Where no end group is shown, it is not given here. [ ]: non-standard residue; d: D form. pT = C[C@@H](OP(=O)(O)O)[C@H](N)C(=O)O

What was measured:
[1] = target: T1, Rad4-BRCT1,2 (Schizosaccharomyces pombe, UniProt P32372); test: Co-crystallisation with Rad4-BRCT1,2; assay type: binding, S. pombe; settings: co-crystal X-ray structure
T1 sequence (P32372 1-186 limits assumed): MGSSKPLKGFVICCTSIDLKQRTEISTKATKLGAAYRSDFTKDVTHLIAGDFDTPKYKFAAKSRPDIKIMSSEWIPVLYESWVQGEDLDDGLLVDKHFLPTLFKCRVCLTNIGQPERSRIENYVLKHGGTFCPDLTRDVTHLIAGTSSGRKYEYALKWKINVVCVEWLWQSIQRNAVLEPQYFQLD
Procedure, shortened: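 S. pombe Rad4 BRCT1,2 construct expressed in E. coli and purified by affinity tags and conventional column chromatography. Crystals of protein and complexes grown by hanging-drop vapour diffusion. Diffraction data collected from single crystals on a home source or synchrotron. Structures phased by molecular replacement and refined.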

[2] = target: Rad4-BRCT1,2 (BRCT1,2 segment of S. pombe Rad4^TopBP1) (S. pombe) (UniProt P32372); test: fluorescence polarisation
[3] = target: Rad4-BRCT1,2 K56E (S. pombe) (UniProt P32372); test: fluorescence polarisation
[4] = target: Rad4-BRCT1,2 K151E (S. pombe) (UniProt P32372); test: fluorescence polarisation
[5] = target: Rad4-BRCT3,4 (BRCT3,4 segment of S. pombe Rad4^TopBP1) (S. pombe) (UniProt P32372); test: fluorescence polarisation
Rad4-BRCT3,4 (BRCT3,4 segment of S. pombe Rad4^TopBP1) (S. pombe), sequence (P32372 291-494): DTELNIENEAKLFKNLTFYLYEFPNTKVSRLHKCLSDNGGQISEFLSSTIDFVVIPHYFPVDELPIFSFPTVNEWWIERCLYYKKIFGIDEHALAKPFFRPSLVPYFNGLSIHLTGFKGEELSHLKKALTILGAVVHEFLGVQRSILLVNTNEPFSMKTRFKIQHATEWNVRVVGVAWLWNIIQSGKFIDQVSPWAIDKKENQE

[6] = target: T2, Rad4-BRCT1,2 K151E (S. pombe, UniProt P32372 1-186, K151E); test: fluorescence polarisation
T2 sequence: T1 sequence (P32372 1-186 limits assumed) with K151E

[7] = target: T3, Rad4-BRCT1,2 K56E (S. pombe, UniProt P32372 1-186, K56E); test: fluorescence polarisation
T3 sequence: T1 sequence (P32372 1-186 limits assumed) with K56E

Molecule: 184 – Val Pro Glu pThr Val – 188
site occupancy in co-crystal structure with Rad4-BRCT1,2 (in words) [1]: peptide molecules bound to both BRCT domains

Molecule: 232 – Val Glu Ser pThr Pro – 236 [Crb2 phosphopeptide (residues 229-241)]
site occupancy in co-crystal structure with Rad4-BRCT1,2 (in words) [1]: only the BRCT2 site was occupied

Molecule: Rad9 C-terminal tail peptide phosphorylated on Ser423
Kd [5]: 8.6 µM

Molecule: Rad9 C-terminal tail peptide phosphorylated on Thr412 and Ser423
Kd [5]: 6.4 µM

More lines, now with the values ahead:

Kd [2]: 1970 nM
Molecule: Crb2 peptide phosphorylated on both Thr215 and Thr235 (fluorescence polarisation)

Kd [3]: 2200 nM
Kd [4]: 400 nM
Kd [2]: 500 nM
Molecule: Crb2-pThr187 phosphopeptide, fluorescently labelled

Kd [5]: 1.9 µM
Molecule: Rad9 C-terminal tail peptide phosphorylated on Thr412

Kd [6]: 59 µM
Kd [7]: 11.7 µM
Molecule: RVES[pT]PPAFLP (also: fluorescein label, site not given here) [Crb2-pThr235 phosphopeptide, fluorescently labelled]
